Measurements: ChEMBL document CHEMBL2069282, “Sugar-modified derivatives of cytostatic 7-(het)aryl-7-deazaadenosines: 2'-C-methylribonucleosides, 2'-deoxy-2'-fluoroarabinonucleosides, arabinonucleosides and 2'-deoxyribonucleosides” (Bioorg Med Chem, 2012)
pEC50, pIC50: −log10 of the molar value.

Tests used:
HepG2 = experiment: Cytotoxicity against human HepG2 cells incubated for 3 days by XTT assay; format: functional, cell-based; conditions: HepG2, 72 h
Procedure, shortened: (§1)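 Cell viability read by a metabolic XTT tetrazolium method after 3-day incubation of cells with compound. Values are from 2–4 independent experiments.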

Hepatitis C virus [1] = experiment: Antiviral activity against Hepatitis C virus subtype 1a replicons infected in human HuH7 cells assessed as reduction in viral RNA levels by Rt-PCR; format: functional, organism-based, Hepacivirus hominis; conditions: Huh-7
HL-60 = experiment: Cytotoxicity against human HL60 cells incubated for 3 days by XTT assay; format: functional, cell-based; conditions: HL-60, 72 h; procedure, shortened: as §1
[2] = Cytotoxicity against human HeLaS3 cells incubated for 3 days by XTT assay; format: functional, cell-based; conditions: HeLa S3, 72 h; procedure, shortened: as §1
[3] = Selectivity index, ratio of CC50 for human HuH7 cells to EC50 for Hepatitis C virus subtype 1a replicons; format: toxicity, cell-based, Huh-7; conditions: read-out: Ratio CC50/EC50
[4] = Selectivity index, ratio of CC50 for human HuH7 cells to EC50 for Hepatitis C virus subtype 1b replicons; format: toxicity, cell-based, Huh-7; conditions: read-out: Ratio CC50/EC50
Hepatitis C virus [5] = experiment: Antiviral activity against Hepatitis C virus subtype 1b replicons infected in human HuH7 cells assessed as reduction in viral RNA levels by Rt-PCR; format: functional, organism-based, Hepacivirus hominis; conditions: genotype 1b, Huh-7
CCRF-CEM = experiment: Cytotoxicity against human CCRF-CEM cells incubated for 3 days by XTT assay; format: functional, cell-based; conditions: 72 h; procedure, shortened: as §1
[6] = Toxicity against human HuH7 cells incubated for 3 days by CellTiter 96 AQueous One Solution cell proliferation assay; format: cell-based, Huh-7
NCI-H23 = experiment: Cytostatic activity against human NCI-H23 cells incubated for 3 days by SRB assay; format: functional; conditions: NCI-H23, 72 h
HCT-116 = experiment: Cytostatic activity against human HCT116 cells incubated for 3 days by SRB assay; format: functional; conditions: HCT-116, 72 h
[7] = Cytostatic activity against human Hs578 cells incubated for 3 days by SRB assay; format: functional; conditions: Hs578, 72 h
DU-145 = experiment: Cytostatic activity against human DU145 cells incubated for 3 days by SRB assay; format: functional; conditions: DU-145, 72 h

Row | Structure (SMILES) | pIC50 (HepG2) | pEC50 (Hepatitis C virus [1]) | pIC50 (HL-60) | pIC50 [2] | selectivity ratio [3] | selectivity ratio [4] | pEC50 (Hepatitis C virus [5]) | pIC50 (CCRF-CEM) | CC50 at 72 h [6] | GI50 (NCI-H23) | GI50 (HCT-116) | GI50 [7] | GI50 (DU-145)
1 | Nc1ncnc2c1c(-c1ccco1)cn2[C@@H]1O[C@H](CO)[C@@H](O)[C@@H]1O | 5.18 | 5.47 | < 5.00 | 5.12 | < 10 | < 10 | 5.52 | 5.18 | > 44 µM |  |  |  | 
2 | Nc1ncnc2c1c(-c1cnn[nH]1)cn2[C@@H]1O[C@H](CO)[C@@H](O)[C@@H]1F |  | 5.74 | < 5.00 | 5.18 | < 10 | < 10 | 6.04 | 5.46 | 10.9 µM | 5.36 µM | 7.64 µM | 1.82 µM | 9.41 µM
3 | Nc1ncnc2c1c(-c1ccsc1)cn2[C@@H]1O[C@H](CO)[C@@H](O)[C@@H]1O | < 4.82 | 4.42 | 4.89 | 5.15 | < 10 | < 10 | 4.47 | 5.51 | > 44 µM |  |  |  | 
4 | Nc1ncnc2c1c(-c1ccco1)cn2[C@@H]1O[C@H](CO)[C@@H](O)[C@@H]1F |  | 4.80 |  |  | < 10 | < 10 | 4.92 |  | > 44 µM | > 10 µM | > 10 µM | 8.49 µM | 8.52 µM
5 | Nc1ncnc2c1c(-c1ccoc1)cn2[C@@H]1O[C@H](CO)[C@@H](O)[C@@H]1F |  | 4.43 |  |  | < 10 | < 10 | 4.77 |  | > 44 µM |  |  |  | 
6 | C#Cc1cn([C@@H]2O[C@H](CO)[C@@H](O)[C@@H]2O)c2ncnc(N)c12 | 5.01 | 5.81 | < 5.00 | 5.42 | < 10 | < 10 | 5.76 | < 5.00 | 17.4 µM |  |  |  | 
7 | Nc1ncnc2c1c(I)cn2[C@@H]1O[C@H](CO)[C@@H](O)[C@@H]1O | 5.21 | 5.86 | 5.19 | 5.50 | < 10 | < 10 | 5.86 | 5.15 | 9.97 µM |  |  |  | 
8 | C[C@@]1(O)[C@H](O)[C@@H](CO)O[C@H]1n1cc(-c2cccs2)c2c(N)ncnc21 |  |  |  |  | < 10 | < 10 | 4.85 |  | 48.1 µM |  |  |  | 
9 | C[C@@]1(O)[C@H](O)[C@@H](CO)O[C@H]1n1cc(-c2ccoc2)c2c(N)ncnc21 |  | 4.74 |  |  | < 10 | < 10 | 4.91 |  | > 44 µM |  |  |  | 
10 | Nc1ncnc2c1c(-c1ccsc1)cn2[C@@H]1O[C@H](CO)[C@@H](O)[C@@H]1F |  | 4.96 |  |  | < 10 | < 10 | 4.97 |  | 24.4 µM |  |  |  | 
11 | Nc1ncnc2c1c(-c1cccs1)cn2[C@@H]1O[C@H](CO)[C@@H](O)[C@@H]1O | 4.91 | 4.45 | 4.87 | 5.27 | < 10 | < 10 | 4.69 | 5.37 | > 44 µM |  |  |  | 
12 | C[C@@]1(O)[C@H](O)[C@@H](CO)O[C@H]1n1cc(-c2ccco2)c2c(N)ncnc21 |  |  |  |  | < 10 | < 10 | 5.05 |  | 49.6 µM | 6.08 µM | > 10 µM | 9.05 µM | 8.89 µM
13 | Nc1ncnc2c1c(-c1cccs1)cn2[C@H]1C[C@H](O)[C@@H](CO)O1 |  | 5.12 |  |  | < 10 | < 10 | 5.29 |  | > 44 µM |  |  |  | 
14 | C[C@@]1(O)[C@H](O)[C@@H](CO)O[C@H]1n1cc(-c2ccsc2)c2c(N)ncnc21 |  | 4.44 |  |  | < 10 | < 10 | 4.81 |  | > 44 µM |  |  |  | 
15 | C#Cc1cn([C@@H]2O[C@H](CO)[C@@H](O)[C@@H]2F)c2ncnc(N)c12 |  | 6.44 | 6.70 | 6.66 | < 10 | < 10 | 6.44 | 6.74 | 2.68 µM | 0.048 µM | 0.108 µM | 0.065 µM | 0.002 µM
16 | Nc1ncnc2c1c(-c1ccccc1)cn2[C@@H]1O[C@H](CO)[C@@H](O)[C@@H]1O |  | < 4.36 |  |  | < 10 | < 10 | < 4.36 |  | > 44 µM |  |  |  | 
17 | Nc1ncnc2c1c(-c1cn[nH]c1)cn2[C@@H]1O[C@H](CO)[C@@H](O)[C@@H]1F |  | 4.65 | < 5.00 | < 5.00 | < 10 | < 10 | 5.07 | 5.04 | > 44 µM |  |  |  | 
18 | Nc1ncnc2c1c(-c1ccccc1)cn2[C@@H]1O[C@H](CO)[C@@H](O)[C@@H]1F |  | 4.58 |  |  | < 10 | < 10 | 4.36 |  | > 44 µM |  |  |  | 
19 | Nc1ncnc2c1c(-c1cccs1)cn2[C@@H]1O[C@H](CO)[C@@H](O)[C@@H]1F | < 5.00 | 5.55 | < 5.00 | 5.25 | < 10 | < 10 | 5.39 | 5.12 | 42.9 µM |  |  |  | 
20 | Nc1ncnc2c1c(-c1ccoc1)cn2[C@@H]1O[C@H](CO)[C@@H](O)[C@@H]1O | 5.21 | 4.60 | < 5.00 | 5.08 | < 10 | < 10 | 4.65 | 5.33 | > 44 µM |  |  |  | 
21 | Nc1ncnc2c1c(-c1ccoc1)cn2[C@H]1C[C@H](O)[C@@H](CO)O1 |  | 4.62 |  |  | < 10 | < 10 | 5.28 |  | > 44 µM |  |  |  | 
22 | C[C@@]1(O)[C@H](O)[C@@H](CO)O[C@H]1n1cc(-c2cc3ccccc3o2)c2c(N)ncnc21 |  | 5.21 | < 5.00 | < 5.00 | < 10 | < 10 | 5.21 | 5.11 | 29.4 µM |  |  |  | 
23 | C[C@@]1(O)[C@H](O)[C@@H](CO)O[C@H]1n1cc(I)c2c(N)ncnc21 |  | 6.43 | < 5.00 | 5.12 | 65 | 65 | 6.42 | 5.36 | 19.8 µM | 0.79 µM | 6.65 µM | 4.39 µM | 3.38 µM
24 | Nc1ncnc2c1c(-c1ccco1)cn2[C@H]1C[C@H](O)[C@@H](CO)O1 |  | 4.96 |  |  | < 10 | < 10 | 5.38 |  | > 44 µM |  |  |  | 
25 | COc1ccc(-c2cn([C@@H]3O[C@H](CO)[C@@H](O)[C@@]3(C)O)c3ncnc(N)c23)cc1 |  | 4.92 |  |  | < 10 | < 10 | 5.03 |  | > 44 µM |  |  |  | 
26 | C[C@@]1(O)[C@H](O)[C@@H](CO)O[C@H]1n1cc(-c2cccc3ccccc23)c2c(N)ncnc21 |  | 4.61 |  |  | < 10 | < 10 | 4.62 |  | > 44 µM |  |  |  | 
27 | C[C@@]1(O)[C@H](O)[C@@H](CO)O[C@H]1n1cc(-c2ccccc2)c2c(N)ncnc21 |  | 4.45 |  |  | < 10 | < 10 | 4.57 |  | > 44 µM |  |  |  | 
28 | C[C@@]1(O)[C@H](O)[C@@H](CO)O[C@H]1n1cc(-c2ccc3ccccc3c2)c2c(N)ncnc21 |  | 5.31 | < 5.00 | < 5.00 | < 10 | < 10 | 5.27 | 5.40 | 20.1 µM |  |  |  | 
29 | Nc1ncnc2c1c(-c1ccsc1)cn2[C@H]1C[C@H](O)[C@@H](CO)O1 |  | 4.94 |  |  | < 10 | < 10 | 5.23 |  | > 44 µM |  |  |  | 
